# Experimental data from ChEMBL document CHEMBL3120102, “Structure-based design, synthesis and biological evaluation of novel anthra[1,2-d]imidazole-6,11-dione homologues as potential antitumor agents” (2013).
# Assays:
# Format in all cases: functional
# OVCAR-3 [1] = assay: Cytotoxicity against human OVCAR3 cells assessed as cell growth at 10 uM after 48 hrs by SRB assay; conditions: OVCAR-3, 48 h, read-out: Activity
# How it was run: (§1)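 First stage of the NCI 60 human tumour cell line screen: a single dose is tested against every line. Cell growth is read as cellular protein by sulforhodamine B colorimetry after 48 h of drug exposure, with reference to a time-zero control and to untreated plates.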
# MDA-MB-468 = assay: Cytotoxicity against human MDA-MB-468 cells assessed as cell growth at 10 uM after 48 hrs by SRB assay; conditions: MDA-MB-468, 48 h, read-out: Activity; how it was run: as §1
# HT-29 [2] = assay: Cytotoxicity against human HT-29 cells assessed as cell growth at 10 uM after 48 hrs by SRB assay; conditions: HT-29, 48 h, read-out: Activity
# SF-268 = assay: Cytotoxicity against human SF268 cells assessed as growth inhibition after 48 hrs by SRB assay
# How it was run: (§2)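 NCI 60-cell-line screen, five-dose stage: each cell line exposed for 48 h to five concentrations spanning five log steps; cellular protein measured by sulforhodamine B colorimetry. A time-zero cell control and plates without drug are used to derive GI50, TGI and LC50 from log-concentration dose-response curves.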
# NCI-H226 = assay: Cytotoxicity against human NCI-H226 cells assessed as growth inhibition after 48 hrs by SRB assay; how it was run: as §2
# OVCAR-8 = assay: Cytotoxicity against human OVCAR8 cells assessed as growth inhibition after 48 hrs by SRB assay; how it was run: as §2
# NCI/ADR-RES = assay: (§3) Cytotoxicity against human NCI-ADR-RES cells assessed as growth inhibition after 48 hrs by SRB assay; how it was run: as §2
# [3] = as §3; how it was run: as §2
# DU-145 = assay: Cytotoxicity against human DU145 cells assessed as growth inhibition after 48 hrs by SRB assay
# How it was run: (§4)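 NCI 60-cell-line five-dose screen at […]. Drug exposure was 48 h, followed by sulforhodamine B protein staining. GI50, TGI and LC50 were calculated against a time-zero control and untreated plates, with dose–response curves plotted from log10 concentration.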
# Malme-3M = assay: Cytotoxicity against human MALME-3M cells assessed as growth inhibition after 48 hrs by SRB assay; how it was run: as §4
# EKVX = assay: (§5) Cytotoxicity against human EKVX cells assessed as growth inhibition after 48 hrs by SRB assay; how it was run: as §4
# [4] = as §5; how it was run: as §4
# RPMI-8226 = assay: Cytotoxicity against human RPMI8226 cells assessed as growth inhibition after 48 hrs by SRB assay; how it was run: as §2
# OVCAR-3 [5] = assay: Cytotoxicity against human OVCAR3 cells assessed as growth inhibition after 48 hrs by SRB assay; how it was run: as §2
# SW-620 = assay: Cytotoxicity against human SW620 cells assessed as growth inhibition after 48 hrs by SRB assay
# How it was run: (§6)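 NCI 60-cell-line screen, two stages. Five-dose testing at […]. Cellular protein measured by sulforhodamine B colorimetry after 48 h drug exposure. A time-zero control and drug-free plates are used to derive GI50, TGI and LC50 from dose-response curves plotted as log10 concentration per cell line.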
# U-251 = assay: Cytotoxicity against human U251 cells assessed as growth inhibition after 48 hrs by SRB assay; how it was run: as §6
# LOX IMVI = assay: Cytotoxicity against human LOXIMVI cells assessed as growth inhibition after 48 hrs by SRB assay; how it was run: as §4
# CCRF-CEM = assay: Cytotoxicity against human CCRF-CEM cells assessed as growth inhibition after 48 hrs by SRB assay; how it was run: as §4
# COLO 205 = assay: Cytotoxicity against human COLO205 cells assessed as growth inhibition after 48 hrs by SRB assay; how it was run: as §4
# HT-29 [6] = assay: Cytotoxicity against human HT-29 cells assessed as growth inhibition after 48 hrs by SRB assay; how it was run: as §4
# SF-539 = assay: Cytotoxicity against human SF539 cells assessed as growth inhibition after 48 hrs by SRB assay; how it was run: as §2
# NCI-H322M = assay: Cytotoxicity against human NCI-H322M cells assessed as growth inhibition after 48 hrs by SRB assay; how it was run: as §2
# SK-OV-3 = assay: Cytotoxicity against human SKOV3 cells assessed as growth inhibition after 48 hrs by SRB assay; how it was run: as §2
# UACC-62 = assay: Cytotoxicity against human UACC62 cells assessed as growth inhibition after 48 hrs by SRB assay; how it was run: as §6
# NCI-H522 = assay: Cytotoxicity against human NCI-H522 cells assessed as growth inhibition after 48 hrs by SRB assay; how it was run: as §2
# OVCAR-5 = assay: (§7) Cytotoxicity against human OVCAR5 cells assessed as growth inhibition after 48 hrs by SRB assay; how it was run: as §2
# [7] = as §7; conditions: OVCAR-5, 48 h; how it was run: as §2
# [8] = (§8) Cytotoxicity against human UACC257 cells assessed as growth inhibition after 48 hrs by SRB assay; conditions: UACC-257, 48 h; how it was run: as §6
# UACC-257 = assay: as §8; how it was run: as §6
# NCI-H460 = assay: Cytotoxicity against human NCI-H460 cells assessed as growth inhibition after 48 hrs by SRB assay; how it was run: as §2
structure (smiles),measurement,setting,value
O=C1c2ccccc2C(=O)c2c1ccc1[nH]c(=S)[nH]c21,growth at 10 µM,OVCAR-3 [1],86.9%
same,growth at 10 µM,MDA-MB-468,87.7%
same,growth at 10 µM,HT-29 [2],104%
CCCSc1nc2ccc3c(c2[nH]1)C(=O)c1ccccc1C3=O,growth inhibition (GI),SF-268,Dose-dependent effect
same,GI50,"SF-268; SF-268, 48 h",3.71 µM
same,LC50 (concentration killing 50% of cells relative to time zero),"SF-268; SF-268, 48 h",> 100 µM
same,TGI,"SF-268; SF-268, 48 h",> 100 µM
same,growth inhibition (GI),NCI-H226,Dose-dependent effect
same,GI50,"NCI-H226; NCI-H226, 48 h",4.37 µM
same,LC50,"NCI-H226; NCI-H226, 48 h",> 100 µM
same,TGI,"NCI-H226; NCI-H226, 48 h",> 100 µM
same,growth inhibition (GI),OVCAR-8,Dose-dependent effect
same,GI50,"OVCAR-8; OVCAR-8, 48 h",3.48 µM
same,LC50,"OVCAR-8; OVCAR-8, 48 h",> 100 µM
same,TGI,"OVCAR-8; OVCAR-8, 48 h",> 100 µM
same,growth inhibition (GI),NCI/ADR-RES,Dose-dependent effect
same,GI50,[3],2370 nM
same,LC50 (concentration causing 50% net cell kill),[3],> 100 µM
same,TGI,[3],> 100 µM
same,growth inhibition (GI),DU-145,Dose-dependent effect
same,GI50,"DU-145; DU-145, 48 h",> 100 µM
same,TGI,"DU-145; DU-145, 48 h",> 100 µM
same,CC50,"DU-145; DU-145, 48 h, read-out: LC50 (the source's name)",> 100 µM
same,GI50,Malme-3M,4.27 µM
same,TGI,Malme-3M,> 100 µM
same,growth inhibition (GI),Malme-3M,Dose-dependent effect
same,CC50,Malme-3M; read-out: LC50 (the source's name),> 100 µM
same,growth inhibition (GI),EKVX,Dose-dependent effect
same,GI50,[4],64.9 µM
same,LC50,[4],> 100 µM
same,TGI,[4],> 100 µM
same,growth inhibition (GI),RPMI-8226,Dose-dependent effect
same,GI50,"RPMI-8226; RPMI-8226, 48 h",> 100 µM
same,LC50 (concentration causing 50% net cell kill),"RPMI-8226; RPMI-8226, 48 h",> 100 µM
same,TGI,"RPMI-8226; RPMI-8226, 48 h",> 100 µM
same,growth at 10 µM,OVCAR-3 [1],62.7%
same,growth inhibition (GI),OVCAR-3 [5],Dose-dependent effect
same,GI50,"OVCAR-3 [5]; OVCAR-3, 48 h",3.97 µM
same,LC50 (50% lethal concentration),"OVCAR-3 [5]; OVCAR-3, 48 h",> 100 µM
same,TGI,"OVCAR-3 [5]; OVCAR-3, 48 h",37.6 µM
same,growth inhibition (GI),SW-620,Dose-dependent effect
same,GI50,"SW-620; SW-620, 48 h",> 100 µM
same,LC50,"SW-620; SW-620, 48 h",> 100 µM
same,TGI,"SW-620; SW-620, 48 h",> 100 µM
same,growth inhibition (GI),U-251,Dose-dependent effect
same,GI50,"U-251; U-251, 48 h",7.05 µM
same,TGI,"U-251; U-251, 48 h",> 100 µM
same,CC50,"U-251; U-251, 48 h, read-out: LC50 (the source's name)",> 100 µM
same,GI50,LOX IMVI,3.69 µM
same,LC50,LOX IMVI,> 100 µM
same,TGI,LOX IMVI,> 100 µM
same,growth inhibition (GI),LOX IMVI,Dose-dependent effect
same,GI50,CCRF-CEM,> 100 µM
same,LC50,CCRF-CEM,> 100 µM
same,TGI,CCRF-CEM,> 100 µM
same,growth inhibition (GI),CCRF-CEM,Dose-dependent effect
same,growth inhibition (GI),COLO 205,Dose-dependent effect
same,GI50,"COLO 205; COLO 205, 48 h",> 100 µM
same,LC50,"COLO 205; COLO 205, 48 h",> 100 µM
same,TGI,"COLO 205; COLO 205, 48 h",> 100 µM
same,growth inhibition (GI),HT-29 [6],Dose-dependent effect
same,GI50,"HT-29 [6]; HT-29, 48 h",> 100 µM
same,TGI,"HT-29 [6]; HT-29, 48 h",> 100 µM
same,CC50,"HT-29 [6]; HT-29, 48 h, read-out: LC50 (the source's name)",> 100 µM
same,growth inhibition (GI),SF-539,Dose-dependent effect
same,GI50,"SF-539; SF-539, 48 h",3.07 µM
same,TGI,"SF-539; SF-539, 48 h",32 µM
same,CC50,"SF-539; SF-539, 48 h, read-out: LC50 (the source's name)",> 100 µM
same,GI50,NCI-H322M,> 100 µM
same,LC50 (concentration killing 50% of cells relative to time zero),NCI-H322M,> 100 µM
same,TGI,NCI-H322M,> 100 µM
same,growth inhibition (GI),NCI-H322M,Dose-dependent effect
same,growth inhibition (GI),SK-OV-3,Dose-dependent effect
same,GI50,"SK-OV-3; SK-OV-3, 48 h",3.22 µM
same,LC50 (concentration killing 50% of cells present at time zero),"SK-OV-3; SK-OV-3, 48 h",> 100 µM
same,TGI,"SK-OV-3; SK-OV-3, 48 h",20.5 µM
same,growth inhibition (GI),UACC-62,Dose-dependent effect
same,GI50,"UACC-62; UACC-62, 48 h",5.78 µM
same,LC50,"UACC-62; UACC-62, 48 h",> 100 µM
same,TGI,"UACC-62; UACC-62, 48 h",> 100 µM
same,growth inhibition (GI),NCI-H522,Dose-dependent effect
same,GI50,"NCI-H522; NCI-H522, 48 h",11.6 µM
same,TGI,"NCI-H522; NCI-H522, 48 h",> 100 µM
same,CC50,"NCI-H522; NCI-H522, 48 h, read-out: LC50 (the source's name)",> 100 µM
same,growth inhibition (GI),OVCAR-5,Dose-dependent effect
same,GI50,[7],58.1 µM
same,LC50,[7],> 100 µM
same,TGI,[7],> 100 µM
same,GI50,[8],> 100 µM
same,LC50,[8],> 100 µM
same,TGI,[8],> 100 µM
same,growth inhibition (GI),UACC-257,Dose-dependent effect
same,growth at 10 µM,HT-29 [2],75.1%
same,growth inhibition (GI),NCI-H460,Dose-dependent effect
same,GI50,"NCI-H460; NCI-H460, 48 h",44.7 µM
same,LC50,"NCI-H460; NCI-H460, 48 h",> 100 µM
same,TGI,"NCI-H460; NCI-H460, 48 h",> 100 µM
